Reference: ChEMBL document CHEMBL4138228, “Substituted carbamothioic amine-1-carbothioic thioanhydrides as novel trichomonicidal fungicides: Design, synthesis, and biology” (Eur J Med Chem, 2018)
Converted amounts (≈) assume the structure as drawn.

Tests used:
Nakaseomyces glabratus = test: Antifungal activity against Candida glabrata ATCC 2001 after 48 hrs by broth microdilution method; format: functional; conditions: ATCC 2001, 48 h
How it was run: (§1)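 Broth microdilution per NCCLS guidelines in MOPS-buffered RPMI 1640; starting inoculum 1-5 x 10^3 CFU/mL; plates incubated at 35 °C; MIC recorded after 48 h; fluconazole as reference; experiments repeated three times.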

Candida albicans [1] = test: Antifungal activity against Candida albicans ATCC 66027 after 48 hrs by broth microdilution method; format: functional; conditions: ATCC 66027, 48 h; how it was run: as §1
Candida albicans [2] = test: Antifungal activity against Candida albicans ATCC 14053 after 48 hrs by broth microdilution method; format: functional; conditions: ATCC 14053, 48 h; how it was run: as §1
Candida albicans [3] = test: Antifungal activity against Candida albicans ATCC 10231 after 48 hrs by broth microdilution method; format: functional; conditions: ATCC 10231, 48 h; how it was run: as §1
Candida albicans [4] = test: Antifungal activity against Candida albicans patient isolate after 48 hrs by broth microdilution method; format: functional; how it was run: as §1
[5] = system: Trichophyton mentagrophytes; test: Antifungal activity against Trichophyton mentagrophytes after 48 hrs by broth microdilution method; format: functional; how it was run: as §1
Sporothrix schenckii = test: Antifungal activity against Sporothrix schenckii after 48 hrs by broth microdilution method; format: functional; how it was run: as §1
Cryptococcus neoformans = test: Antifungal activity against Cryptococcus neoformans after 48 hrs by broth microdilution method; format: functional; how it was run: as §1
[6] = Selectivity index, ratio of IC50 for human HeLa cells to MIC for metronidazole-susceptible Trichomonas vaginalis; format: toxicity; conditions: read-out: Selectivity Index
[7] = Selectivity index, ratio of IC50 for human HeLa cells to MIC for metronidazole-resistant Trichomonas vaginalis CDC085 ATCC 50143; format: toxicity; conditions: read-out: Selectivity Index
HeLa = test: Cytotoxicity against human HeLa cells after 24 hrs by MTT assay; format: cell-based
Trichomonas vaginalis [8] = test: Antitrichomonas activity against metronidazole-resistant Trichomonas vaginalis CDC085 ATCC 50143 assessed as decrease in cell viability after 48 hrs by trypan blue exclusion method; format: functional; conditions: CDC085 ATCC 50143, 48 h
Trichomonas vaginalis [9] = test: Antitrichomonas activity against metronidazole-susceptible Trichomonas vaginalis assessed as decrease in cell viability after 48 hrs by trypan blue exclusion method; format: functional
Trichomonas vaginalis [10] = test: Potency index, ratio of metronidazole MIC to test compound MIC for metronidazole-resistant Trichomonas vaginalis CDC085 ATCC 50143; format: functional
Candida albicans [11] = test: Antifungal activity against Candida albicans MTCC 183 after 48 hrs by broth microdilution method; format: functional; conditions: MTCC 183, 48 h; how it was run: as §1
Candida parapsilosis = test: Antifungal activity against Candida parapsilosis ATCC 22019 after 48 hrs by broth microdilution method; format: functional; conditions: Lodderomyces parapsilosis, ATCC 22019, 48 h; how it was run: as §1

SMILES	MIC (Nakaseomyces glabratus) [µM]	MIC (Candida albicans [1]) [µM]	MIC (Candida albicans [2]) [µM]	MIC (Candida albicans [3]) [µM]	MIC (Candida albicans [4]) [µM]	MIC [5] [µM]	MIC (Sporothrix schenckii) [µM]	MIC (Cryptococcus neoformans) [µM]	selectivity ratio [6]	selectivity ratio [7]	IC50 (HeLa) [µM]	MIC (Trichomonas vaginalis [8]) [µM]	MIC (Trichomonas vaginalis [9]) [µM]	Ratio (Trichomonas vaginalis [10])	MIC (Candida albicans [11]) [µM]	MIC (Candida parapsilosis) [µM]
CC1CCCN(C(=S)SC(=S)N(C)C)C1 (stereo not given)	95.4 (≈ 25 µg/mL)	47.7 (≈ 12.5 µg/mL)	95.4 (≈ 25 µg/mL)	95.4 (≈ 25 µg/mL)	23.9 (≈ 6.26 µg/mL)	23.9 (≈ 6.26 µg/mL)	23.9 (≈ 6.26 µg/mL)	47.7 (≈ 12.5 µg/mL)	60	30	2900	95.4 (≈ 25 µg/mL)	47.7 (≈ 12.5 µg/mL)	1.5 - 3.8	47.7 (≈ 12.5 µg/mL)	23.9 (≈ 6.26 µg/mL)
CCN(C)C(=S)SC(=S)N(C)C	113 (≈ 25 µg/mL)	28.1 (≈ 6.26 µg/mL)	113 (≈ 25 µg/mL)	113 (≈ 25 µg/mL)	113 (≈ 25 µg/mL)	56.3 (≈ 12.5 µg/mL)	56.3 (≈ 12.5 µg/mL)	225 (≈ 50.1 µg/mL)	18	9	2070	225 (≈ 50.1 µg/mL)	113 (≈ 25 µg/mL)	1.5 - 3.8	56.3 (≈ 12.5 µg/mL)	113 (≈ 25 µg/mL)
CN1CCN(C(=S)SC(=S)N(C)C)CC1	190 (≈ 50.1 µg/mL)	47.5 (≈ 12.5 µg/mL)	95 (≈ 25 µg/mL)	190 (≈ 50.1 µg/mL)	95 (≈ 25 µg/mL)	95 (≈ 25 µg/mL)	95 (≈ 25 µg/mL)	190 (≈ 50.1 µg/mL)	26	12	1220	95 (≈ 25 µg/mL)	47.5 (≈ 12.5 µg/mL)	1.3 - 9.5	95 (≈ 25 µg/mL)	190 (≈ 50.1 µg/mL)
CN(C)C(=S)SC(=S)N(C)C [BIS(DIMETHYLAMINETHIOCARBONYL)MONOSULFIDE]	60.1 (≈ 12.5 µg/mL)	60.1 (≈ 12.5 µg/mL)	120 (≈ 25 µg/mL)	120 (≈ 25 µg/mL)	120 (≈ 25 µg/mL)	60.1 (≈ 12.5 µg/mL)	60.1 (≈ 12.5 µg/mL)	240 (≈ 50.1 µg/mL)	> 83	> 20	> 5000	240 (≈ 50.1 µg/mL)	60.1 (≈ 12.5 µg/mL)	1.3 - 11.2	120 (≈ 25 µg/mL)	120 (≈ 25 µg/mL)
CN(C)C(=S)SC(=S)N1CCN(c2ccccc2)CC1	> 153	> 153	> 153	> 153	38.3 (≈ 12.5 µg/mL)	76.7 (≈ 25 µg/mL)	76.7 (≈ 25 µg/mL)	76.7 (≈ 25 µg/mL)	42	21	1610	76.7 (≈ 25 µg/mL)	38.3 (≈ 12.5 µg/mL)	1.3 - 9.5	> 153	76.7 (≈ 25 µg/mL)
CN(C)C(=S)SC(=S)N1CCN(C(=S)NCCc2ccccc2)CC1	> 121	> 121	> 121	> 121	> 121	> 121	> 121	> 121	> 83	> 20	> 5000	242 (≈ 99.9 µg/mL)	60.5 (≈ 25 µg/mL)	1.3 - 11.2	> 121	> 121
CN(C)C(=S)SC(=S)N1CCN(C(=S)NC2CCCCC2)CC1	> 128	> 128	> 128	> 128	> 128	128 (≈ 50 µg/mL)	128 (≈ 50 µg/mL)	> 128	> 161	> 79	> 5000	63.9 (≈ 25 µg/mL)	32 (≈ 12.5 µg/mL)	1.3 - 11.2	> 128	128 (≈ 50 µg/mL)
CN(C)C(=S)SC(=S)N1CCN(C(=S)SCc2ccccc2)CC1	120 (≈ 50 µg/mL)	30 (≈ 12.5 µg/mL)	120 (≈ 50 µg/mL)	> 120	30 (≈ 12.5 µg/mL)	60.1 (≈ 25 µg/mL)	60.1 (≈ 25 µg/mL)	60.1 (≈ 25 µg/mL)	> 83	> 41	> 5000	120 (≈ 50 µg/mL)	60.1 (≈ 25 µg/mL)	1.3 - 11.2	120 (≈ 50 µg/mL)	7.5 (≈ 3.12 µg/mL)
CN(C)C(=S)SC(=S)N1CCN(c2cccc(Cl)c2Cl)CC1	> 127	> 127	> 127	> 127	31.7 (≈ 12.5 µg/mL)	15.9 (≈ 6.26 µg/mL)	15.9 (≈ 6.26 µg/mL)	127 (≈ 50.1 µg/mL)	25	12	1590	127 (≈ 50.1 µg/mL)	63.5 (≈ 25 µg/mL)	1.3 - 9.5	63.5 (≈ 25 µg/mL)	31.7 (≈ 12.5 µg/mL)
CN(C)C(=S)SC(=S)N1CCCCC1	50.4 (≈ 12.5 µg/mL)	50.4 (≈ 12.5 µg/mL)	25.2 (≈ 6.26 µg/mL)	50.4 (≈ 12.5 µg/mL)	101 (≈ 25 µg/mL)	101 (≈ 25 µg/mL)	101 (≈ 25 µg/mL)	202 (≈ 50.1 µg/mL)	> 200	> 50	> 5000	101 (≈ 25 µg/mL)	25.2 (≈ 6.26 µg/mL)	1.5 - 3.8	50.4 (≈ 12.5 µg/mL)	101 (≈ 25 µg/mL)
